Data on ten molecules can be found in ChEMBL document CHEMBL1155561, “A new 2D-TLC bioautography method for the discovery of novel antifungal agents To control plant pathogens” (2000).

Calls of active or inactive are those of the source. The calls are words filed in the database; no cut-off is given here.

In this assay the test system is Colletotrichum fragariae. Briefly: Antifungal activity against Colletotrichum fragariae assessed as zone of inhibition. The class given is functional. The method, boiled down: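 Direct 1D-TLC bioautography on glass-backed Si gel plates (activated 1 h at 100 °C). Standards were applied at […] from 5 µM ethanolic solutions (1 × 10-5 µmol/spot) and developed in 1:1 EtOAc/hexanes. Plates were sprayed three times with conidia (ca. 3 × 10^5/mL) in PDB with 0.1% agar and 0.1% Tween-80, then incubated at 24 °C with a 12 h photoperiod. Inhibition zones were measured after 4 days.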

With `Nc1c(Cl)cc([N+](=O)[O-])cc1Cl` [ALLISAN], the inhibition zone (IZ) came out at 80 mm2.
The same measure, in the same setting: to `COC(=O)Nc1nc2ccccc2[nH]1` [CARBENDAZIM] belongs 24 mm2; to `O=[N+]([O-])c1c(Cl)c(Cl)c(Cl)c(Cl)c1Cl` [PENTACHLORONITROBENZENE], 5 mm2.
For the molecule `CC(C)Oc1cccc(NC(=O)c2ccccc2C(F)(F)F)c1`, the result was inactive.
Consider `COC(=O)NC(=S)Nc1ccccc1NC(=S)NC(=O)OC` [THIOPHANATE METHYL], for which the inhibition zone (IZ) was 24 mm2.
Turning to `CO/C=C(/C(=O)OC)c1ccccc1Oc1cc(Oc2ccccc2C#N)ncn1` [AZOXYSTROBIN], the inhibition zone (IZ) was 80 mm2.
As to `c1ccc2[nH]c(-c3cscn3)nc2c1`, the outcome was inactive.
Still for that read-out and setting: for `O=CNC(N1CCN(C(NC=O)C(Cl)(Cl)Cl)CC1)C(Cl)(Cl)Cl` (stereo not given) the value was “inactive”.
As for `CC(=O)O.CCCCCCCCCCCCNC(=N)N` [DODINE], the inhibition zone (IZ) came out at 20 mm2.
On the same count and under the same terms, to `C=CC1(C)OC(=O)N(c2cc(Cl)cc(Cl)c2)C1=O` (stereo not given) [VINCLOZOLIN] belongs 48 mm2.
